In ChEMBL document CHEMBL4346654 (Eur J Med Chem, 2019):
In brackets after ≈: the same amount, converted by molar mass.

What was measured:
Haemophilus influenzae [1] = experiment: Bactericidal activity against azithromycin-susceptible Haemophilus influenzae ATCC 49247 pretreated followed by subculture in absence of compound measured after 24 hrs; type: functional
Method in brief: (§1)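 Isolates were identified by 16S rDNA sequencing. MIC was determined by CLSI-recommended two-fold broth dilution. For MBC, samples from 1–8 fold MIC were transferred to culture medium and subcultured for 24 h without antibiotic.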

Staphylococcus aureus [2] = experiment: Antibacterial activity against MLS-resistant Staphylococcus aureus PU 20 expressing constitutive ermC gene assessed as reduction in microbial growth by CLSI based two-fold broth dilution method; type: functional
Streptococcus pneumoniae [3] = experiment: Antibacterial activity against erythromycin-susceptible Streptococcus pneumoniae ATCC49619 assessed as reduction in microbial growth by CLSI based two-fold broth dilution method; type: functional
Staphylococcus aureus [4] = experiment: Bactericidal activity against MLS-resistant Staphylococcus aureus PU 20 expressing constitutive ermC gene pretreated followed by subculture in absence of compound measured after 24 hrs; type: functional
Method in brief: (§2)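 MBC assay. Following MIC determination by CLSI standard two-fold broth dilution, samples at 1–8 fold MIC were transferred to fresh culture medium. They were subcultured for 24 h without antibiotic. Isolates were identified by 16S rDNA sequencing. S. aureus ATCC 29213 was used as a control strain.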

Haemophilus influenzae [5] = experiment: Antibacterial activity against azithromycin-susceptible Haemophilus influenzae ATCC 49247 assessed as reduction in microbial growth by CLSI based two-fold broth dilution method; type: functional
Streptococcus pneumoniae [6] = experiment: Bactericidal activity against erythromycin-susceptible Streptococcus pneumoniae ATCC49619 pretreated followed by subculture in absence of compound measured after 24 hrs; type: functional; method in brief: as §1
Staphylococcus aureus [7] = experiment: Selectivity ratio of MBC to MIC for MLS-resistant Staphylococcus aureus PU 20 expressing constitutive ermC gene; type: functional
Method in brief: (§3)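 MBC/MIC ratio. MIC was measured by CLSI standard two-fold broth dilution. MBC was measured by transferring samples at 1–8 fold MIC to culture medium and subculturing for 24 h without antibiotic. Isolates were identified by 16S rDNA sequencing.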

Streptococcus pneumoniae [8] = experiment: Antibacterial activity against penicillin-susceptible Streptococcus pneumoniae PU 09 expressing mef gene assessed as reduction in microbial growth by CLSI based two-fold broth dilution method; type: functional
Staphylococcus aureus [9] = experiment: Bactericidal activity against MLS/methicillin-resistant Staphylococcus aureus PU 32 expressing inducible ermA gene pretreated followed by subculture in absence of compound measured after 24 hrs; type: functional; method in brief: as §2
Streptococcus pneumoniae [10] = experiment: Selectivity ratio of MBC to MIC for Streptococcus pneumoniae 07P390 expressing constitutive ermB gene; type: functional; method in brief: as §1
Streptococcus pyogenes [11] = experiment: Bactericidal activity against MLS-resistant Streptococcus pyogenes 01-968 expressing inducible ermB gene pretreated followed by subculture in absence of compound measured after 24 hrs; type: functional; method in brief: as §2
Streptococcus pyogenes [12] = experiment: Selectivity ratio of MBC to MIC for MLS-resistant Streptococcus pyogenes 01-968 expressing inducible ermB gene; type: functional; method in brief: as §3
Streptococcus pneumoniae [13] = experiment: Bactericidal activity against penicillin-susceptible Streptococcus pneumoniae PU 09 expressing mef gene pretreated followed by subculture in absence of compound measured after 24 hrs; type: functional; method in brief: as §1
Staphylococcus aureus [14] = experiment: Antibacterial activity against MLS-resistant Staphylococcus aureus PU 32 expressing inducible ermA gene assessed as reduction in microbial growth by CLSI based two-fold broth dilution method; type: functional
Staphylococcus aureus [15] = experiment: Selectivity ratio of MBC to MIC for MLS/methicillin-resistant Staphylococcus aureus PU 32 expressing inducible ermA gene; type: functional; method in brief: as §3
Streptococcus pyogenes [16] = experiment: Antibacterial activity against MLS-resistant Streptococcus pyogenes 01-968 expressing inducible ermB gene assessed as reduction in microbial growth by CLSI based two-fold broth dilution method; type: functional
Streptococcus pneumoniae [17] = experiment: Selectivity ratio of MBC to MIC for erythromycin-susceptible Streptococcus pneumoniae ATCC49619; type: functional; method in brief: as §1
Streptococcus pneumoniae [18] = experiment: Bactericidal activity against Streptococcus pneumoniae 07P390 expressing constitutive ermB gene pretreated followed by subculture in absence of compound measured after 24 hrs; type: functional; method in brief: as §1
Streptococcus pneumoniae [19] = experiment: Selectivity ratio of MBC to MIC for penicillin-susceptible Streptococcus pneumoniae PU 09 expressing mef gene; type: functional; method in brief: as §1
Haemophilus influenzae [20] = experiment: Selectivity ratio of MBC to MIC for azithromycin-susceptible Haemophilus influenzae ATCC 49247; type: functional; method in brief: as §1
Streptococcus pneumoniae [21] = experiment: Antibacterial activity against Streptococcus pneumoniae 07P390 expressing constitutive ermB gene assessed as reduction in microbial growth by CLSI based two-fold broth dilution method; type: functional
Moraxella catarrhalis [22] = experiment: Bactericidal activity against erythromycin-susceptible Moraxella catarrhalis 13L332 pretreated followed by subculture in absence of compound measured after 24 hrs; type: functional; method in brief: as §1
[23] = Systemic plasma clearance in Sprague-Dawley rat at 20 mg/kg, po after 0.25 to 24 hrs by LC-MS/MS analysis; type: ADME, organism-based
Method in brief: (§4)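 Male SD rats were given a single 20 mg/Kg oral dose. Blood was sampled at 0.25, 0.5, 1, 2, 4, 6, 8 and 24 h and centrifuged at 2500 g for 5 min at 4 °C. Drug levels were quantified by LC-MS/MS. t1/2, Cmax, Tmax, CL, MRT and AUC were calculated from the concentration–time data.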

[24] = AUCinfinity in Sprague-Dawley rat at 20 mg/kg, po after 0.25 to 24 hrs by LC-MS/MS analysis; type: ADME, organism-based; set-up: dose 20 mg/kg, time infinity, route oral; conditions: Sprague-Dawley, in vivo; method in brief: as §4
Streptococcus pyogenes [25] = experiment: Antibacterial activity against Streptococcus pyogenes 12-207 expressing mef gene assessed as reduction in microbial growth by CLSI based two-fold broth dilution method; type: functional
Streptococcus pyogenes [26] = experiment: Bactericidal activity against Streptococcus pyogenes 12-207 expressing mef gene pretreated followed by subculture in absence of compound measured after 24 hrs; type: functional; method in brief: as §1
Rattus norvegicus = experiment: Ratio of test compound half life to telithromycin half life in Sprague-Dawley rat at 20 mg/kg, po after 0.25 to 24 hrs by LC-MS/MS analysis; type: ADME, organism-based; conditions: in vivo
Cytochrome P450 3A4 = Cytochrome P450 3A4 (Homo sapiens, UniProt P08684); experiment: Inhibition of CYP3A4 in human liver microsomes assessed as reduction in metabolite formation using midazolam as substrate incubated for 10 mins in presence of NADPH by HPLC based mass spectrometric method; type: ADME
Sequence of Cytochrome P450 3A4 (P08684 whole entry): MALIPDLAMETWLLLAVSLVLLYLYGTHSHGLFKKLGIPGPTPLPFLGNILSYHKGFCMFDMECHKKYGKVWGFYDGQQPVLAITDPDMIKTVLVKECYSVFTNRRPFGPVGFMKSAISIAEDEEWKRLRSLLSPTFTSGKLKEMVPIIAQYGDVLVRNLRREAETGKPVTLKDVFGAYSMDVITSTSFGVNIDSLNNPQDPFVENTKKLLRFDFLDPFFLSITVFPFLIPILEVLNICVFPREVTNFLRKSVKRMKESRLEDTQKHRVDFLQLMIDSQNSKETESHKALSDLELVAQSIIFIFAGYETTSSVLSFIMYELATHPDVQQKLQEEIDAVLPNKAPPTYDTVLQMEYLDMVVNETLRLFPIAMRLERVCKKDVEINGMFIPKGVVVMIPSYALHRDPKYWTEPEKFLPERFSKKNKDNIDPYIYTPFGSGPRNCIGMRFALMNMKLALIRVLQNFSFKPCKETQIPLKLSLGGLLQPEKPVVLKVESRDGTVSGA
Method in brief: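 Human liver microsome CYP3A4 with midazolam substrate in 0.1 M potassium phosphate buffer was prewarmed at 37 °C for 5 min. Compound and 25 mM NADPH solution (stock) were added, then incubated at 37 °C for 10 min. Ketoconazole served as the positive inhibitor. Metabolite was measured by UPLC–triple quadrupole MS as the metabolite/internal standard peak area ratio, and IC50 was derived by curve fitting.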

Moraxella catarrhalis [27] = experiment: Antibacterial activity against erythromycin-susceptible Moraxella catarrhalis 13L332 assessed as reduction in microbial growth by CLSI based two-fold broth dilution method; type: functional
Streptococcus pyogenes [28] = experiment: Selectivity ratio of MBC to MIC for Streptococcus pyogenes 12-207 expressing mef gene; type: functional; method in brief: as §1
[29] = AUC (0 to t) in Sprague-Dawley rat at 20 mg/kg, po after 0.25 to 24 hrs by LC-MS/MS analysis; type: ADME, organism-based; set-up: time upper 24 hr, dose 20 mg/kg, time lower 0.25 hr, route oral; conditions: in vivo; method in brief: as §4
[30] = Half life in Sprague-Dawley rat at 20 mg/kg, po after 0.25 to 24 hrs by LC-MS/MS analysis; type: ADME, organism-based; conditions: in vivo; method in brief: as §4
[31] = Ratio of test compound MRT to telithromycin MRT in Sprague-Dawley rat at 20 mg/kg, po after 0.25 to 24 hrs by LC-MS/MS analysis; type: ADME, organism-based; conditions: in vivo
[32] = MRT in Sprague-Dawley rat at 20 mg/kg, po after 0.25 to 24 hrs by LC-MS/MS analysis; type: ADME, organism-based; conditions: in vivo; method in brief: as §4
[33] = Cmax in Sprague-Dawley rat at 20 mg/kg, po after 0.25 to 24 hrs by LC-MS/MS analysis; type: ADME, organism-based; set-up: dose 20 mg/kg, route oral; conditions: in vivo; method in brief: as §4
Streptococcus pyogenes [34] = experiment: Antibacterial activity against MLS-resistant Streptococcus pyogenes 12-206 expressing constitutive ermA gene assessed as reduction in microbial growth by CLSI based two-fold broth dilution method; type: functional
Streptococcus pyogenes [35] = experiment: Bactericidal activity against MLS-resistant Streptococcus pyogenes 12-206 expressing constitutive ermA gene pretreated followed by subculture in absence of compound measured after 24 hrs; type: functional; method in brief: as §2
[36] = Tmax in Sprague-Dawley rat at 20 mg/kg, po after 0.25 to 24 hrs by LC-MS/MS analysis; type: ADME, organism-based; conditions: in vivo; method in brief: as §4
Moraxella catarrhalis [37] = experiment: Selectivity ratio of MBC to MIC for erythromycin-susceptible Moraxella catarrhalis 13L332; type: functional; method in brief: as §1
Streptococcus pyogenes [38] = experiment: Selectivity ratio of MBC to MIC for MLS-resistant Streptococcus pyogenes 12-206 expressing constitutive ermA gene; type: functional; method in brief: as §3

SMILES	MBC (Haemophilus influenzae [1])	MIC (Staphylococcus aureus [2])	MIC (Streptococcus pneumoniae [3])	MBC (Staphylococcus aureus [4])	MIC (Haemophilus influenzae [5])	MBC (Streptococcus pneumoniae [6])	Selectivity ratio (Staphylococcus aureus [7])	MIC (Streptococcus pneumoniae [8])	MBC (Staphylococcus aureus [9])	Selectivity ratio (Streptococcus pneumoniae [10])	MBC (Streptococcus pyogenes [11])	Selectivity ratio (Streptococcus pyogenes [12])	MBC (Streptococcus pneumoniae [13])	MIC (Staphylococcus aureus [14])	Selectivity ratio (Staphylococcus aureus [15])	MIC (Streptococcus pyogenes [16])	MBC (Streptococcus pneumoniae [18])	Selectivity ratio (Streptococcus pneumoniae [19])	Selectivity ratio (Haemophilus influenzae [20])	MIC (Streptococcus pneumoniae [21])	also measured
CC[C@H]1OC(=O)[C@@](C)(F)C(=O)[C@H](C)[C@@H](O[C@@H]2O[C@H](C)C[C@H](N(C)C)[C@H]2O)[C@](C)(OC)C[C@@H](C)/C(=N\OCC#Cc2ccc3c(c2)c(=O)c(C(=O)O)cn3C2CC2)[C@H](C)[C@H]2OC(=O)O[C@@]21C	16 µg/mL (≈ 17.5 µM)	32 µg/mL	0.25 µg/mL	128 µg/mL (≈ 140 µM)	8 µg/mL	0.5 µg/mL (≈ 0.548 µM)	4	2 µg/mL	4 µg/mL (≈ 4.39 µM)	8	2 µg/mL (≈ 2.19 µM)	8	4 µg/mL (≈ 4.39 µM)	1 µg/mL	4	0.25 µg/mL	32 µg/mL (≈ 35.1 µM)	2	2	4 µg/mL	Selectivity ratio (Streptococcus pneumoniae [17]): 2
CC[C@H]1OC(=O)[C@@](C)(F)C(=O)[C@H](C)[C@@H](O[C@@H]2O[C@H](C)C[C@H](N(C)C)[C@H]2O)[C@](C)(OC)C[C@@H](C)/C(=N\OCCCc2ccc3c(c2)c(=O)c(C(=O)O)cn3C2CC2)[C@H](C)[C@H]2OC(=O)O[C@@]21C	32 µg/mL (≈ 34.9 µM)	64 µg/mL	0.125 µg/mL	128 µg/mL (≈ 140 µM)	16 µg/mL	0.25 µg/mL (≈ 0.273 µM)	2	2 µg/mL	8 µg/mL (≈ 8.73 µM)	2	> 1 µg/mL	>8	2 µg/mL (≈ 2.18 µM)	4 µg/mL	2	0.125 µg/mL	16 µg/mL (≈ 17.5 µM)	1	2	8 µg/mL	Selectivity ratio (Streptococcus pneumoniae [17]): 2
CC[C@H]1OC(=O)[C@@](C)(F)C(=O)[C@H](C)[C@@H](O[C@@H]2O[C@H](C)C[C@H](N(C)C)[C@H]2O)[C@](C)(OC/C=C/c2ccc3c(c2)c(=O)c(C(N)=O)cn3C2CC2)C[C@@H](C)/C(=N\OC)[C@H](C)[C@H]2OC(=O)O[C@@]21C	32 µg/mL (≈ 35 µM)	> 256 µg/mL	≤ 0.008 µg/mL		16 µg/mL	≤ 0.008 µg/mL		0.5 µg/mL	> 2 µg/mL	>8	> 0.016 µg/mL	>8	0.5 µg/mL (≈ 0.548 µM)	0.25 µg/mL	>8	≤ 0.002 µg/mL	> 0.062 µg/mL	1	2	≤ 0.008 µg/mL	MBC (Moraxella catarrhalis [22]): 4 µg/mL (≈ 4.38 µM); CL/F [23]: 80.8 mL/min/kg; AUC(0-inf) [24]: 4770 ng·h/mL; MIC (Streptococcus pyogenes [25]): 0.062 µg/mL; MBC (Streptococcus pyogenes [26]): 0.125 µg/mL (≈ 0.137 µM); Ratio (Rattus norvegicus): 2.5 to 3.6; IC50 (Cytochrome P450 3A4): 14.9 µM; MIC (Moraxella catarrhalis [27]): 0.5 µg/mL; Selectivity ratio (Streptococcus pyogenes [28]): 2; AUC(0-t) [29]: 4600 ng·h/mL; half-life [30]: 4.34 h; Ratio [31]: 2.3 to 2.6; MRT [32]: 8.32 h; Cmax [33]: 369 ng/mL; MIC (Streptococcus pyogenes [34]): 0.016 µg/mL; MBC (Streptococcus pyogenes [35]): > 0.125 µg/mL; Tmax [36]: 6.67 h; Selectivity ratio (Moraxella catarrhalis [37]): 8; Selectivity ratio (Streptococcus pyogenes [38]): >8
